# Screens as filed in PubChem BioAssay.
# STAT1 act: STAT1 signaling activation; NIH 3T3 STAT1-luciferase reporter, IFN-gamma, luminescence; 100% = IFN-gamma alone, no compound; 2.6% of 200,000 active; activation (% of control), % at 5.5 µM;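 active = activation above the screen-wide mean activation plus 3 SD, cut at about 130% in these data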;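 also: raw ratio to IFN-gamma control signal so 100% means no change and 0% no light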
# FLuc inhib CS: Photinus pyralis luciferase inhibition counter-screen | inhibition, % at 10 µM | ATPLite firefly luciferase biochemical luminescence, 10 min | 1.5% of 200,000 active | AID 1006 | P08659;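 active = inhibition above about 50% when tested at 10 µM, limit read from the data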
# Target sequence (P08659 whole entry, looked up): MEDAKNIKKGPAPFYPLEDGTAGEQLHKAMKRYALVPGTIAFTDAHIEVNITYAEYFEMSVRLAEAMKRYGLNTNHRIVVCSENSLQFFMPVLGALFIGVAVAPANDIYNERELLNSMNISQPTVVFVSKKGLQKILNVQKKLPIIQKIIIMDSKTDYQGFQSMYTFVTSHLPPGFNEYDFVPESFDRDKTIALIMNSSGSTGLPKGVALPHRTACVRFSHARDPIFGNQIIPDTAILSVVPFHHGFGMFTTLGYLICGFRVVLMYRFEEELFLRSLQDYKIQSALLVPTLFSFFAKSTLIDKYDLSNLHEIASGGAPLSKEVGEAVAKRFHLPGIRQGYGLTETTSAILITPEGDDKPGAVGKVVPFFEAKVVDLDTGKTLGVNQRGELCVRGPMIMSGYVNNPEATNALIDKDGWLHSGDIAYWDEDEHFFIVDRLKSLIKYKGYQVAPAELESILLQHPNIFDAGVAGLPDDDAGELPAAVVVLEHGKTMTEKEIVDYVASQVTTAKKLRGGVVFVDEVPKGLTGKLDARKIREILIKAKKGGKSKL
# FLuc act counter: firefly luciferase counter-screen for stimulation assays; P08659; ATPlite luciferase biochemical, luminescence, 10 min; 0 = ATP-free wells, 1 = DMSO control; activation factor at 10 µM; 200,000 tested, under 10 active; AID 1027;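 active = luciferase activation factor, scaled between plate controls, of at least 2 with compound at 10 µM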
#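 Assay system: Luciferase/luciferin detection reagent, cell-free biochemical luciferase assay / Read-out: luciferase activation / Benchmarks: No-ATP low control, compound-free enzyme-plus-ATP high control / Medium: PBS buffer for ATP / Detection: luminescence measurement of luciferase light output / Schedule: 10 min at ambient temperature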
# APP 5'UTR act: activates APP 5'UTR luciferase reporter | SH-SY5Y APP 5'UTR luciferase reporter, luminescence; zero percent = DMSO vehicle wells | activation, % at 2 µM | 1% of 190,000 active | AID 1276;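 active = activation above a set limit, based on mean plus 3 SD of controls, cut at about 140% in these data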
# NF-kB neuron act: compounds increasing NF-kB expression in human neuronal cells | NF-kB reporter expression; hits give high values | AID 1239 | fold change at 12.5 µM | 1.6% of 190,000 active; in the data active = fold change above about 3.3
# STAT1 activ conf: confirmation of STAT1 signaling activators; shares compounds with STAT1 act; NIH 3T3 STAT1-luciferase reporter, IFN-gamma potentiation, luminescence; 100% = IFN-gamma EC80 alone, no compound; activation (% of control), % at 5.7 µM; 97% of 1,200 active; AID 1262;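 active = activation above a set limit carried over from the earlier primary STAT1 screen, cut at about 140% in these data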;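 also: simple ratio to median IFN-gamma plus DMSO wells so 0% means no light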
# NFkB act: counter-screen for STAT1 activators: NF-kappaB activation | shares compounds with STAT1 act | 43% of 1,200 active | activation (% of control), % at 5.7 µM | HEK293T NF-kB luciferase reporter, TNF-alpha stimulated, luminescence; 100% = TNF-alpha with vehicle only;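 active = activation above the mean of solvent-only control wells plus 3 SD, set per campaign, cut at about 130% in these data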;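 also: TNF-alpha given at a submaximal dose yielding about 80% of full reporter signal; values are well signal over median control so 100% means no change and 0% no light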
# STAT3 act 2: activates human STAT3, counter-screen to STAT1 activators | U3A cells STAT3-luciferase reporter, IL-6, luminescence; cells lack STAT1; 100 = IL-6 alone, no compound effect | shares compounds with STAT1 act | 46% of 1,200 active | activation (% of control), % at 5.7 µM | AID 1316;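 active = activation above the solvent-only control well mean plus 3 SD, set per plate batch, cut at about 110% in these data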;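 also: 0% = no luminescence and 100% = median IL-6 plus DMSO wells; higher means more STAT3 reporter activation so hits are non-selective activators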
# * hit, by the source's call; · = no result given. Sampled rows, rich in hits. Any-hit rate of the full collection: about 4.1%.
SMILES,STAT1 act,FLuc inhib CS,FLuc act counter,APP 5'UTR act,NF-kB neuron act,STAT1 activ conf,NFkB act,STAT3 act 2
Cc1ccc(Cn2c(=N)n(CC(O)COc3ccccc3)c3ccccc32)cc1 (stereo unspecified),80,-4,1,1,1.3,·,·,·
O=C(NCCc1cn2ccsc2n1)C1CCCCC1,101,-3,1,-10,1.2,·,·,·
O=C1CC(C(F)(F)C(F)(F)C(F)(F)F)=Nc2ccccc2N1,103,-6,1.1,11,1.2,·,·,·
Cc1nccc(-c2ccc3c(c2)OCO3)n1,99,1,1,6,1.1,·,·,·
C#CC(C)(CC)NC(=O)Cn1nnc(-c2cccc(C(F)(F)F)c2)n1 (stereo unspecified),106,-4,1,23,1.4,·,·,·
CC(C)(C)n1nc2c(c1NC(=O)Cc1cccc3ccccc13)CS(=O)C2 (stereo unspecified),99,-2,1,20,1.1,·,·,·
Cc1ccc2c(c1)N=C(c1ccc(F)cc1)CO2,164*,36,0.6,86,2.8,195*,144*,111*
CSc1nc2ccc(NC(=O)c3ccc(Cl)s3)cc2s1,186*,6,0.9,138*,1.5,181*,140*,104
Cn1cc(NC(=O)OCc2ccc(Cl)cc2)c(C(F)(F)F)n1,178*,-4,1,7,3.5*,165*,125,110
COC(=O)c1c(-c2cccnc2)csc1NC(=O)c1cc(C)on1,152*,37,0.6,130,3.1,202*,137*,127*
N/C(=N\OC(=O)c1cc(-c2ccccc2)nc2ccccc12)c1ccccn1,101,13,0.9,11,0.91,·,·,·
Cc1cccc(-n2c(O)c(C=Nc3ccccc3)c3ccccc3c2=O)n1,99,-6,1.1,4,1.1,·,·,·
O=C(CSc1nc2[nH]ncc2c(=O)[nH]1)NCc1ccccc1Cl,105,-4,1,17,1.1,·,·,·
COc1cc2ccccc2cc1-c1nnc(COc2ccccc2)o1,112,2,1,5,1.1,·,·,·
Cc1cccc(Nc2nc(-c3ccc4c(c3)OCCO4)cs2)c1,158*,19,0.8,161*,1.4,217*,144*,108
c1ccc(-c2cc3nccc(-c4ccccn4)n3n2)cc1,160*,14,0.9,100,3.2,188*,135*,117*
CCN(CC)CCCNC(=O)c1ccc(OCC(=O)Nc2ccccc2C(F)(F)F)c(OC)c1,99,-4,1,-5,0.88,·,·,·
Cc1cc(N2CCCC2)ccc1/C=C1/C(=O)N(C)C(=S)N1C,106,0,1,-25,2.2,·,·,·
Cc1cccc(NCc2nc3ccccc3n2Cc2ccccc2)c1,104,-6,1.1,19,1.5,·,·,·
N#C/C(=C/c1ccc(N2CCCCC2)o1)C(=O)Nc1ccc(Cl)cc1,155*,31,0.7,35,1.5,183*,130,90
O=C(Nc1nc2ccccc2[nH]1)C1CCCO1 (stereo unspecified),106,-4,1,30,1.8,·,·,·
Cc1cccc(N=c2c([N+](=O)[O-])nn(-c3ccc(Cl)cc3)n2O)c1,104,-9,1.1,21,1.5,·,·,·
Oc1sc(C=Nc2ccccc2)c2ccccc12,166*,10,0.9,153*,8.1*,209*,141*,108
COc1ccc(-c2ccc3ccccc3n2)cc1OC,170*,15,0.8,143*,3.3*,195*,136*,111*
CN1/C(=C\C(=O)c2cccs2)Sc2ccccc21,169*,82*,0.2,168*,7.5*,222*,117,161*
SMILES,STAT1 act,FLuc inhib CS,FLuc act counter,APP 5'UTR act,NF-kB neuron act,STAT1 activ conf,NFkB act,STAT3 act 2
CCN(Cc1ccccc1)c1ccc(/C=C(\C#N)c2ccccn2)cc1,167*,21,0.8,117,1.9,197*,143*,113*
Cc1cc2nccc(-c3ccccn3)n2n1,106,-3,1,5,1.2,·,·,·
O=C(CCl)Nc1ccc(N=Nc2ccccc2)cc1,124,29,0.7,31,3.1,·,·,·
Cc1cccc(-c2cc(N)n(-c3ccccc3)n2)c1,174*,72*,0.3,152*,5.5*,185*,145*,113*
Cc1[nH]c2ccccc2c1C(c1ccccn1)N1CCCC1 (stereo unspecified),102,-4,1,5,0.94,·,·,·
Cc1cc(N2CCOCC2)ccc1/C=C1\SC(=O)N(C(C)C)C1=O,120,36,0.6,16,0.71,·,·,·
COCCOC(=O)c1[nH]c2c(c1C)C(=O)CC(c1ccccc1)C2 (stereo unspecified),113,1,1,-92,3.8*,·,·,·
O=C(Nc1nc2ccccc2s1)c1ccc(OCC2CCCO2)cc1 (stereo unspecified),177*,74*,0.3,122,1.6,248*,103,97
COCCNC(C(=O)Nc1cc(Cl)cc(Cl)c1)c1ccccc1 (stereo unspecified),91,-1,1,3,0.87,·,·,·
COc1cccc(/C=N/n2cnc3ccccc32)c1OC,162*,6,0.9,152*,4.1*,205*,131,107
COCC(C)Nc1ncnc2c1cnn2-c1ccc(Cl)cc1 (stereo unspecified),163*,33,0.7,180*,4.9*,235*,141*,106
S=C(Nc1ccc(Cl)cc1)c1nc2ccccc2[nH]1,167*,66*,0.3,·,2.5,192*,134*,102
O=c1[nH]c2ccc(NS(=O)(=O)c3ccc([N+](=O)[O-])cc3)cc2[nH]1,104,-3,1,17,1,·,·,·
COc1ccc(NC2=C(Cl)C(=O)N(CCc3ccccc3)C2=O)c(OC)c1,99,-6,1.1,26,1.7,·,·,·
Cc1cc(C)cc(NC(=O)Cn2c(SCc3cc(C)ccc3C)nc3ccncc32)c1,102,-7,1.1,14,1.5,·,·,·
CCCCCCNC(=O)c1cccc(-c2ccc(C)c3ccccc23)n1,94,0,1,-2,0.98,·,·,·
Cc1csc(NC(=O)c2ccc(C)c([N+](=O)[O-])c2)n1,184*,36,0.6,172*,5.6*,236*,112,96
N#CC1=C(SCC(=O)c2ccccc2)NC2=C(C(=O)CCC2)C1c1ccco1 (stereo unspecified),156*,2,1,-68,2.4,166*,128,106
Cc1nc(NC(=O)c2ccc3c(c2)OCO3)ccc1Br,156*,28,0.7,106,4*,169*,127,97
CC(C)CCC(C(=O)O)C(C)CC(=O)NNC(=O)c1ccco1 (stereo unspecified),103,-8,1.1,0,1.3,·,·,·
